Only some compounds are listed: those with a hit (about 9.5% of all), similar ones and a draw of the others.
Jurkat viability: cytotoxic compounds reducing Jurkat cell viability. Jurkat E6.1 viability, ATP luminescence, 48 h. inhibition, % at 4 µM. 56,000 compounds, 1.2% hits. AID 463;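 active means inhibition above the mean inhibition of all tested compounds plus 3 SD, cut at about 28% in these data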
HEK293 NFkB inh: lowers PMA/ionomycin-induced NF-kB signal in HEK293 cells. HEK-293 NF-kB luciferase reporter, luminescence. 62,000 compounds, 0.21% hits. inhibition, % at 3 µM. AID 465;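 active means inhibition above the mean of all tested compounds plus 3 SD, cut at about 40% in these data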
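Timing: 1 h pretreatment, 16 h stimulation, 37 °C; system: HEK-293 cells with stable firefly luciferase reporter driven by four HIV NF-kB elements; doses: 3 µM once, 0.30% DMSO; measured by: luciferase luminescence; control set: DMSO and 10 µM reference inhibitor; repeats: single test; reagent: PMA plus ionomycin mix as NF-kB-activating stimulus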
M1 agonist: M1 muscarinic receptor agonism; CHO-M1 cells, Fluo-4 calcium fluorescence, agonist mode; hits give high values; 64,000 compounds, 3% hits; B-score at 10 µM; AID 626;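 active means fluorescence rise, raw or as B-score row- and column-corrected plate score, outside the 99.7% band of its plate's samples, either direction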
Htt clearance: compounds clearing mutant huntingtin protein. HeLa Exon1htt(103Q)mCFP, aggregate imaging; zero = plate's median compound well. inhibition, % at 1.5 µM. 47,000 compounds, 0.42% hits;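 active means inhibition of aggregate fluorescence above about 70%, also judged a hit by eye on the cell image, limit read from the data, passing the limit was not always enough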;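 further: cells exposed to compound for three days before fixation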
M1 antag: antagonists of rat M1 muscarinic receptor; CHO-M1 cells, Fluo-4 calcium, ACh EC80 antagonist mode; hits give low values; AID 628; 64,000 compounds, 3.4% hits; P08482; B-score at 10 µM;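 active means calcium fluorescence response, raw or row-and-column corrected B-score, differing from the plate sample mean either way at a set confidence level, mostly lower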
Target sequence (P08482 whole entry, looked up): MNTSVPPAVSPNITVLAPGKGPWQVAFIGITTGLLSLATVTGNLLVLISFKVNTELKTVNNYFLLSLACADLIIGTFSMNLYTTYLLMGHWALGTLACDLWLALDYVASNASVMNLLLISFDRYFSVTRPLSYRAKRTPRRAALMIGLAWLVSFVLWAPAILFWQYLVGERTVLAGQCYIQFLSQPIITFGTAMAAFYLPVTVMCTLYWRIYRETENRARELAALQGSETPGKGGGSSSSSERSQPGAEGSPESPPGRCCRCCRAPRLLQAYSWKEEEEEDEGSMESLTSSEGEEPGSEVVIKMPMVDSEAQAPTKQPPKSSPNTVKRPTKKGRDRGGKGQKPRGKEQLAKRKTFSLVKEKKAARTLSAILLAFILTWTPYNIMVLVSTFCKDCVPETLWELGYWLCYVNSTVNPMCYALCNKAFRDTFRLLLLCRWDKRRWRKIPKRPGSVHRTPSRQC
D1 allo mod: allosteric modulators of human D1 dopamine receptor. HEK293 D1, CRE-luciferase, dopamine EC30 potentiation; actives deviate in either direction. B-score at 10 µM. AID 641. 58,000 compounds, 5.9% hits. P21728;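 active means luminescence count or its row- and column-corrected plate score outside the 99.7% band of the plate's sample wells, on either side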
D1 PAM confirm: confirmation of human D1 dopamine receptor allosteric modulators; shares compounds with D1 allo mod; HEK293 D1 CRE-luciferase, dopamine EC30 potentiation; hits give high values; luminescence at 10 µM; 2,200 compounds, 88% hits;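 active means luminescence in either of two replicates above the same-plate mean plus 3 SD of the low-dose dopamine control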
D1 ag no DA: secondary test of D1 modulators: activity without dopamine. HEK293 D1 CRE-luciferase, luminescence, no dopamine; hits give high values. 1,900 compounds, 0.8% hits. luminescence at 10 µM. shares compounds with D1 allo mod. AID 646; in the data active means luminescence above about 3900
Isoprot counter: counter-screen for D1 modulators: isoproterenol response in HEK293 cells; shares compounds with D1 allo mod; HEK293 D1 CRE-luciferase, isoproterenol EC30 counter-screen; hits give high values; luminescence at 10 µM; 2,200 compounds, 63% hits; AID 647;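 active means luminescence in either replicate above plate mean of wells with a partly effective reference agonist dose plus 3 SD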;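 further: isoproterenol raises cAMP through native beta-adrenoceptor Gs so signal bypasses D1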
Each line names hits and unclear results; the compound was inactive in the other large screens (follow-up assays come after a bar, where shown).

CCOc1ccc(Nc2oc(-c3ccco3)nc2C#N)cc1	D1 allo mod 4 (no result: Htt clearance) | D1 PAM confirm 19668 | D1 ag no DA inactive | Isoprot counter 3456
COn1c(SC(C)C)nc2ccccc2c1=O	none (no result: Jurkat viability, HEK293 NFkB inh, M1 agonist, M1 antag, D1 allo mod)
CCCCOc1ccc(C2C3CN(C(=O)OCC)CC=C3C(C#N)=C(N)C2(C#N)C#N)cc1OC (stereo unspecified)	none
Cn1nnnc1Sc1ncnc2scc(-c3ccc(F)cc3)c12	D1 allo mod 12 | D1 PAM confirm inactive | D1 ag no DA inactive | Isoprot counter inactive
Nc1cc(N)cc(-c2nc3ccccc3o2)c1	none (no result: Htt clearance)
COc1cc2c(cc1OC)CN(CC(=O)NC(=O)NCc1ccco1)CC2	D1 allo mod 6.8 (no result: Htt clearance) | D1 PAM confirm 8812 | Isoprot counter inactive
COC(=O)c1cc(NC(=O)CCc2c(C)nc3ncnn3c2C)cc(C(=O)OC)c1	D1 allo mod 5.2 | D1 PAM confirm inactive | Isoprot counter inactive
Nc1nnc(N2CCCCC2)s1	none (no result: Htt clearance)
FC(F)(F)c1nnc2sc(-c3cccs3)nn12	D1 allo mod 22 | D1 PAM confirm 10532 | D1 ag no DA inactive | Isoprot counter 3440
COc1ccc(C2CC(c3cccc(OC)c3OC)n3nnnc3N2)cc1 (stereo unspecified)	none (no result: Htt clearance)
CC12CN3CC(C)(CN(C1)C3c1ccc(Br)cc1O)C2 (stereo unspecified)	none (no result: Jurkat viability, HEK293 NFkB inh, Htt clearance, D1 allo mod)
Cc1cc(-n2nc(C)cc2C)nc(NS(=O)(=O)c2ccccc2)n1	D1 allo mod 3.8 (no result: Jurkat viability, Htt clearance) | D1 PAM confirm 10456 | D1 ag no DA inactive | Isoprot counter inactive
CCOC(=O)c1cc(C#N)c(N)nc1C	D1 allo mod 4.6 | D1 PAM confirm 8556 | Isoprot counter 3320
COc1cccc(-c2nn(-c3ccccc3)cc2CO)c1	D1 allo mod 3.6 | D1 PAM confirm 10836 | D1 ag no DA inactive | Isoprot counter 3120
CC(C#N)Sc1nc2ccccc2c(=O)n1-c1ccccc1 (stereo unspecified)	D1 allo mod 9.2 (no result: Htt clearance) | D1 PAM confirm 22624 | D1 ag no DA inactive | Isoprot counter 6128
CCNc1nc(Oc2ccc(=O)n(-c3ccccc3)n2)nc(N2CCOCC2)n1	D1 allo mod 10 | D1 PAM confirm 18936 | D1 ag no DA inactive | Isoprot counter 4968
C=CCc1c(C)nc(SC)nc1Nc1ccc(C(=O)O)cc1	D1 allo mod 8.2 | D1 PAM confirm 11532 | Isoprot counter inactive
CCNC(=O)C1CC(=O)N(c2ccc(Br)cc2)C1 (stereo unspecified)	none
O/N=C1\CCCc2oc3c(c21)CCCC3	none (no result: Jurkat viability)
O=c1c2ccccc2oc2ncccc12	none (no result: Htt clearance)
CN(C)S(=O)(=O)c1ccc(NC(=O)COC(=O)c2ccccn2)cc1	none (no result: Jurkat viability, HEK293 NFkB inh, M1 agonist, M1 antag, D1 allo mod)
Cc1ccc(OCC(=O)N2CCN(c3nnc(-c4ccc(C)cc4)c4ccccc34)CC2)cc1	none (no result: Jurkat viability, HEK293 NFkB inh, M1 agonist, M1 antag, D1 allo mod)
COc1ccccc1NS(=O)(=O)CC12CCC(CC1=O)C2(C)C (stereo unspecified)	none (no result: Htt clearance)
COc1ccc(Cc2nc(-c3ccc(-n4cccc4)cc3)no2)cc1	none (no result: Htt clearance)
COC(=O)c1cc2sccc2n1CC(=O)N1CCCc2ccccc21	none (no result: Htt clearance)
O=S(=O)(c1ccccc1)c1nc(-c2ccco2)oc1N1CCCCCC1	D1 allo mod 6.6 | D1 PAM confirm 10268 | D1 ag no DA inactive | Isoprot counter inactive
O=C(NCCO)C(c1ccccc1)c1ccccc1	none (no result: Htt clearance)
Cc1ccc(-n2ncc3c(NCc4ccco4)ncnc32)c(C)c1	none (no result: Htt clearance)
O=C(Cc1ccccc1)Nc1nonc1NC(=O)c1ccccc1	D1 allo mod 4.1 (no result: Htt clearance) | D1 PAM confirm 8752 | D1 ag no DA inactive | Isoprot counter 2948
CCSc1nnc(NC(=O)CSc2nnc(-c3c[nH]c4ccccc34)n2C)s1	none (no result: Htt clearance)
CCCCc1cc2c(c(NC(=O)CC)n1)c(=O)oc1ccccc12	D1 allo mod 6.6 | D1 PAM confirm 23508 | D1 ag no DA inactive | Isoprot counter 4244
Cc1ccc(NC2c3ncccc3C(=O)N2C2CCCCC2)cc1C (stereo unspecified)	D1 allo mod 4.1 (no result: Htt clearance) | D1 PAM confirm 10752 | D1 ag no DA inactive | Isoprot counter 6560
COc1ccc(CNC(=O)CN(CC2CCCO2)C(=O)CNS(=O)(=O)c2ccc(C)cc2)cc1 (stereo unspecified)	none
COCC(C)NCc1cccc(C)c1 (stereo unspecified)	none (no result: Jurkat viability, HEK293 NFkB inh, M1 agonist, M1 antag, D1 allo mod)
Cc1cc(NC(=O)CSc2nnc(C3CC3)n2C)no1	none (no result: Htt clearance)
CCOc1ccc(C(=O)NCC2OCCc3ccccc32)cc1 (stereo unspecified)	none (no result: Jurkat viability, HEK293 NFkB inh, M1 agonist, M1 antag, D1 allo mod)
CCOC(=O)c1oc2ccccc2c1NC(=O)c1cc(OC)cc(OC)c1	D1 allo mod 4.7 | D1 PAM confirm 13500 | Isoprot counter 3688
Cc1cc(N2CCC(C)CC2)nc(-n2nc(C)cc2C)n1	none (no result: Htt clearance)
Cc1nc2ccccc2nc(C)c1=NO	none (no result: Jurkat viability, HEK293 NFkB inh, M1 agonist, M1 antag, D1 allo mod)
Cc1ccc(Cc2cnc(NC(=O)c3ccco3)s2)cc1	none (no result: Jurkat viability, HEK293 NFkB inh, M1 agonist, M1 antag, D1 allo mod)
Cc1ccc(S(=O)(=O)N2CCN(C(=O)CSc3nnnn3C)C2)cc1	none (no result: Htt clearance)
COC(=O)CSc1nnc(-c2ccco2)n1-c1ccc(C)cc1	D1 allo mod 15 | D1 PAM confirm 17312 | D1 ag no DA inactive | Isoprot counter 3744
O=S(=O)(NC1CC2CCC1C2)c1ccc(Br)s1 (stereo unspecified)	none (no result: Jurkat viability)
CCCSc1oc(-c2ccco2)nc1S(=O)(=O)c1ccccc1	D1 allo mod 17 | D1 PAM confirm 14944 | D1 ag no DA inactive | Isoprot counter 4752
O=C(NCc1cccnc1)c1cccc2c1C(=O)N(C1CCCCC1)C2	D1 allo mod 21 (no result: M1 agonist, Htt clearance, M1 antag) | D1 PAM confirm 25588 | D1 ag no DA inactive | Isoprot counter 6184
CCc1nnc(SCC(=O)Nc2ccc(C(C)=O)cc2)nc1CC	none (no result: Htt clearance)
CCn1c(=O)c2ccccc2n2c(SCC(=O)NCc3cccs3)nnc12	D1 allo mod 4.7 (no result: Htt clearance) | D1 PAM confirm inactive | D1 ag no DA inactive | Isoprot counter inactive
COc1ccc(Nc2ncnc3c2cnn3Cc2ccccc2)cc1OC	D1 allo mod 5.2 (no result: Htt clearance) | D1 PAM confirm 8056 | D1 ag no DA inactive | Isoprot counter 4144
C=CCSc1nnc2c(n1)OC(c1cccnc1)Nc1ccccc1-2 (stereo unspecified)	none (no result: Htt clearance)
c1ccc(-c2csc3ncn4nnnc4c23)cc1	D1 allo mod 11 | D1 PAM confirm 12968 | D1 ag no DA inactive | Isoprot counter 3720
COc1ccc(Nc2nc3ccccc3nc2C)cc1	D1 allo mod 3.1 (no result: Htt clearance) | D1 PAM confirm 8152 | Isoprot counter inactive
CC1CCCCC1NC(=O)C1CCN(S(=O)(=O)c2cccc3nsnc23)CC1 (stereo unspecified)	none (no result: Jurkat viability, HEK293 NFkB inh, M1 agonist, M1 antag, D1 allo mod)
